Reference: ChEMBL document CHEMBL1138524, “Structure-based discovery of triphenylmethane derivatives as inhibitors of hepatitis C virus helicase” (J Med Chem, 2009)
Calls of active or inactive are those of the source. The calls are words filed in the database; no cut-off is given here.

How the values were obtained:
[1] = Cytotoxicity against human HuH7 cells; type: cell-based, Huh-7
[2] = Inhibition of ATPase activity of HCV NS3/4A helicase by autoradiography; parameters: species or system Hepacivirus hominis
In short: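 ATP hydrolysis measured in 20 mM HEPES-KOH pH 7.0, 1.5 mM MgCl2, 2 mM DTT and 0.1 µg/mL poly-U, with [α-32P]ATP spanning 0.067-20 µM ATP. Reaction started by adding His-tagged NS3/4A (0.45 µg) and stopped with EDTA after 5 min. Products separated by PEI-cellulose TLC in 0.375 M K2PO4 pH 3.5 and quantified by autoradiography.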

[3] = Inhibition of HCV NS3/4A helicase by FRET assay; parameters: species or system Hepacivirus hominis
In short: (§1)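 His-tagged NS3/4A (0.9 µg) preincubated with compound on ice for 15 min. Fluorescence (ex 485/em 518 nm) followed continuously and end-point minus start normalized to DMSO. Screened at 100 µM final.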

Hepatitis C virus [4] = experiment: Antiviral activity against HCV1b infected in human Ava5/Huh7 cells by replicon-cell assay; type: functional, organism-based, Hepacivirus hominis; conditions: genotype 1b
Hepacivirus hominis [5] = experiment: Inhibition of HCV NS3/4A helicase assessed as blockade of ssRNA formation form dsRNA at 100 uM by PAGE
Hepacivirus hominis [6] = experiment: Inhibition of HCV NS3/4A helicase assessed as blockade of dsRNA binding to enzyme by gel mobility shift assay
In short: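 Gel mobility shift. NS3/4A (0.45 µg) preincubated with 100 µM compound in helicase buffer without ATP for 5 min at 37 °C. Then 0.66 pmol isotope-labeled partial dsRNA added for 15 min more. Complexes resolved on 4% polyacrylamide containing 5% glycerol and visualized by autoradiography.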

[7] = Ratio of CC50 for human HuH7 cells to EC50 for HCV1b; parameters: species or system Huh-7
Hepacivirus hominis [8] = experiment: Inhibition of HCV NS3/4A helicase at 100 uM by FRET assay; in short: as §1
[9] = Cytotoxicity against human Ava5/Huh7 cells assessed as reduction in cell growth at 5 uM after 5 days in presence of polypeptide synthesis blocker G418; type: cell-based; parameters: scale not given: the % may be the effect or the level left; conditions: ava5/huh7, 120 h
[10] = Cytotoxicity against human Ava5/Huh7 cells assessed as reduction in cell growth at 5 uM after 5 days in absence of polypeptide synthesis blocker G418; type: cell-based; parameters: scale not given: the % may be the effect or the level left; conditions: ava5/huh7, 120 h
Hepatitis C virus [11] = experiment: Antiviral activity against HCV1b infected in human Ava5/Huh7 cells assessed as decrease in viral RNA level at 5 to 10 uM after 2 days by RT-PCR relative to control; type: functional, Hepacivirus hominis, genotype 1b; parameters: scale not given: the % may be the effect or the level left
In short: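 Ava.5/Huh-7 replicon cells (genotype 1b) seeded and grown 24 h in G-418-free DMEM, then exposed to 5, 10 or 20 µM compound for 24 or 48 h. Total RNA extracted and 1 µg reverse-transcribed with random decamers. SYBR Green real-time PCR run 40 cycles. HCV signal normalized to GAPDH and expressed relative to untreated replicon cells set at 1.0. Triplicate, averaged.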

SMILES	CC50 [1]	IC50 [2]	IC50 [3]	EC50 (Hepatitis C virus [4])	Activity (Hepacivirus hominis [5])	Activity (Hepacivirus hominis [6])	inhibition (Hepacivirus hominis [8])	other results
O=C(O)c1cc(Nc2ccc(C(Cl)(c3ccccc3)c3ccc(Nc4ccc(Cl)c(C(=O)O)c4)cc3)cc2)ccc1Cl	> 50 µM	25.1 µM	29.7 µM	> 50 µM	Active	Dose-dependent effect	–	–
CC(C)(c1ccc(O)cc1)c1ccc(C(C)(c2ccc(O)cc2)c2ccc(O)cc2)cc1	12.7 µM	25.9 µM	13.9 µM	8.37 µM	Active	Dose-dependent effect	–	Ratio CC50/EC50 [7]: 1.51
O=S(=O)(O)c1ccc(N=C2C=CC(=C(c3ccc(Nc4cccc(S(=O)(=O)O)c4)cc3)c3ccc(Nc4cccc(S(=O)(=O)O)c4)cc3)C=C2)cc1	> 50 µM	23.8 µM	40 µM	> 50 µM	Active	Dose-dependent effect	–	–
CC(c1ccccc1)(c1ccc(Oc2ccc([N+](=O)[O-])cc2)cc1)c1ccc(Oc2ccc([N+](=O)[O-])cc2)cc1	–	–	–	–	–	–	0%	–
CC(C)(c1ccc(C(C)(c2ccc(O)c(Br)c2)c2ccc(O)c(Br)c2)cc1)c1ccc(O)c(Br)c1	10.5 µM	–	10.1 µM	2.72 µM	–	–	–	Activity [9]: 50%; Activity [10]: 20%; Ratio CC50/EC50 [7]: 3.86; Activity (Hepatitis C virus [11]): 40%
Nc1ccc(C(c2ccc(N)cc2)c2ccc(N)cc2)cc1	–	–	–	–	–	–	30%	–
COc1ccc(C(C)(C)c2ccc(C(C)(c3ccc(OC)cc3)c3ccc(OC)cc3)cc2)cc1	–	–	–	–	–	–	15%	–
CC(c1ccc(O)cc1)(c1ccc(O)cc1)c1ccc(O)cc1	–	–	–	–	–	–	39%	–
CC(C)(c1ccc(O)cc1)c1ccc(C(C)(C)c2ccc(O)cc2)cc1	–	–	60.7 µM	–	–	–	–	–
CC(c1ccccc1)(c1ccc(O)cc1)c1ccc(O)cc1	–	–	–	–	–	–	43%	–
Cc1cc([C@@](O)(c2ccc(Nc3ccccc3)cc2)c2ccc(Nc3ccc(S(=O)(=O)[O-])cc3)cc2)ccc1N.[Na+]	0.96 µM	> 100 µM	12.6 µM	0.69 µM	inactive	Dose-dependent effect	–	Ratio CC50/EC50 [7]: 1.39
COc1ccc(-c2cc(-c3ccc(N(C)C)cc3)nc(NS(=O)(=O)c3ccc(N)cc3)n2)cc1	–	–	–	–	–	–	46%	–
